Assay results from ChEMBL document CHEMBL5500421 (J Med Chem, 2024).
The source made the active and inactive calls. No cut-off for these calls is given here.

Experiments:
[1] = biological target: T1, Sphingosine-1-phosphate transporter SPNS2 (Mus musculus) (UniProt Q91VM4); experiment: Inhibition of mouse Spns2 expressed in G418-resistant human HeLa cells assessed as decrease in S1P level at 1 uM incubated for 16 to 18 hrs by LC-MS/MS analysis relative to control; format: cell-based; conditions: time 16-18 hrs
T1 sequence (whole entry): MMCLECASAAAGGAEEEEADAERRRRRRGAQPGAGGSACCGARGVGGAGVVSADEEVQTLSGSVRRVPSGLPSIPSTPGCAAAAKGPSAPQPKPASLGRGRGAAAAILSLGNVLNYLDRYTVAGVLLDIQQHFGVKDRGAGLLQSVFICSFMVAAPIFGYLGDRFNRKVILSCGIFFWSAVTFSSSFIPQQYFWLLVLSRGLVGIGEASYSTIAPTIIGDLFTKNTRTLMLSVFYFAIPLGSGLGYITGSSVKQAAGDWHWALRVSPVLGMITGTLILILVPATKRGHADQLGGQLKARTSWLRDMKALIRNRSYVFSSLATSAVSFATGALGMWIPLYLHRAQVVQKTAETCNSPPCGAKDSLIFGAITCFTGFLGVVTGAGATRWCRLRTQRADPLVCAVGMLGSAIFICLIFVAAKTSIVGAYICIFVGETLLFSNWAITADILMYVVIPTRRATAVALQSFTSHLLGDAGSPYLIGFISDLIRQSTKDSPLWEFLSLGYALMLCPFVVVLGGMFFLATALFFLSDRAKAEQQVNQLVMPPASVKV
How it was run: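 HeLa cells stably transfected with mouse Spns2 (pcDNA3.1; G418-resistant pools). S1P catabolism blocked with 4-deoxypyridoxine 1 mM, NaF 2 mM and Na3VO4 0.2 mM. Near-confluent cells incubated 16–18 h at 37 °C with 1 μM inhibitor in serum-free medium containing 0.2% fatty-acid-free BSA. Medium S1P measured by LC-MS/MS; reported as % decrease versus no-inhibitor control, in duplicate.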

Mus musculus [2] = experiment: In vivo inhibition of Spns2 in C57BL/6J mouse assessed as decrease in lymphocytes count administered orally measured after 4 hrs by LC-MS/MS analysis; format: functional, organism-based; conditions: dose 10-100 mg/kg, route po
How it was run: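 Oral gavage at 10, 30 or 100 mg/kg, or vehicle (36.1% PEG400/9.1% ethanol/4.6% solutol/50% H2O), to five female C57BL/6j mice aged 8–10 weeks. Blood drawn 4 h post dose; lymphocytes counted in 20 μL blood on a haematology analyzer and compared with vehicle.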

[3] = Drug concentration in C57BL/6J mouse plasma at 10 mg/kg, po measured after 8 hrs LC-MS/MS analysis; format: ADME, organism-based
How it was run: (§1)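 Three female C57BL/6j mice, 8–10 weeks old, given a single 10 mg/kg oral dose. Vehicle: 36.1% PEG400/9.1% ethanol/4.6% solutol/50% H2O. Blood sampled over time after dosing; plasma compound levels quantified by LC-MS/MS.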

Mus musculus [4] = experiment: Effect on plasma S1P level in C57BL/6J mouse at 3 to 30 mg/kg, ip measured after 6 hrs by LC-MS/MS analysis; conditions: dose 3-30 mg/kg
Mus musculus [5] = experiment: Effect on plasma S1P level in C57BL/6J mouse at 10 to 100 mg/kg, po measured after 4 hrs by LC-MS/MS analysis; format: functional, organism-based; conditions: dose 10-100 mg/kg
How it was run: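 Five female C57BL/6j mice, 8–10 weeks old, dosed by oral gavage at 10, 30 or 100 mg/kg in 36.1% PEG400/9.1% ethanol/4.6% solutol/50% H2O, or vehicle alone. Plasma S1P measured by LC-MS/MS 4 h post dose and expressed relative to vehicle.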

[6] = Drug uptake in C57BL/6J mouse plasma at 10 mg/kg, po measured after 4 hrs by LC-MS/MS analysis; format: ADME, organism-based; conditions: in vivo; how it was run: as §1
[7] = biological target: T1, Sphingosine-1-phosphate transporter SPNS2 (Mus musculus); experiment: Inhibition of mouse Spns2 expressed in G418-resistant human HeLa cells assessed as decrease in S1P level incubated for 16 to 18 hrs by LC-MS/MS analysis; format: cell-based; conditions: dose upper 10.0 µM, time 16-18 hrs
How it was run: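 HeLa pools stably expressing mouse Spns2 (G418-selected), with S1P breakdown blocked by 4-deoxypyridoxine 1 mM, NaF 2 mM and Na3VO4 0.2 mM. Cells exposed for 16–18 h at 37 °C to 1 nM–10 μM inhibitor in serum-free 0.2% fatty-acid-free BSA medium. Released S1P quantified by LC-MS/MS; IC50 from dose–response […].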

SMILES	inhibition [1] [%]	inhibition (Mus musculus [2])	concentration at 8 h [3] [nM]	Activity (Mus musculus [4])	Activity (Mus musculus [5])	Drug uptake [6]	inhibition [7]
CCCCCCCCCCc1ccc(NC(=O)N2CCN[C@H](C)C2)cc1	80	–	–	–	–	–	–
CCCCCCCCCCc1ccc(NC(=O)N2CCNCC2)cc1.Cl	91	Dose-Dependent Effect	> 500	inactive	inactive	Active	Dose-Dependent Effect
CCCCCCCCCCc1ccc(NC(=O)N2CCN(C)CC2)cc1	3	–	–	–	–	–	–
